Results from ChEMBL document CHEMBL4138314, “Synthesis and Evaluation of N-Phenyl-3-sulfamoyl-benzamide Derivatives as Capsid Assembly Modulators Inhibiting Hepatitis B Virus (HBV)” (J Med Chem, 2018).
Converted amounts (≈) assume the structure as drawn. The source made the active and inactive calls. The rule behind the calls is not given here.

Legend:
MDR1 (P-gp) = test: Apparent permeability in pig LLC-PK1 cells expressing human MDR1 from apical to basolateral side in absence of P-gp inhibitor GF-120918; type: ADME, cell-based, Sus scrofa
Procedure, shortened: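 LLC-PK1-MDR1 monolayers; apical-to-basolateral apparent permeability measured without the P-gp inhibitor GF-120,918, run in parallel with an inhibitor-containing arm to form a +GF/−GF ratio.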

[1] = AUC (0 to last) in C57BL/6 mouse at 50 mg/kg, po by LC-MS/MS analysis; type: ADME, organism-based; set-up: dose 50 mg/kg, route oral, time 0 - last; settings: in vivo
Procedure, shortened: (§1)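 Single-dose PK in C57BL/6 mice after intravenous or oral dosing, with oral doses of 10 and 50 mg/kg; plasma clearance and volume of distribution taken from the i.v. arm.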

[2] = Volume of distribution at steady state in C57BL/6 mouse at 2.5 mg/kg, iv by LC-MS/MS analysis; type: ADME, organism-based; settings: in vivo, read-out: Vdss
[3] = AUC (0 to infinity) in humanized mouse at 50 mg/kg, sc for 8 days measured on day 8 post last dose by LC-MS/MS analysis; type: ADME, organism-based; set-up: dose 50 mg/kg, time infinity, route subcutaneous; settings: in vivo
HBV genotype D [4] = test: Antiviral activity against HBV genotype D infected in chimeric mouse with humanized liver assessed as reduction in HBsAg level at 200 mg/kg, sc qd for 28 days; type: functional, organism-based; settings: hepatitis B virus genotype D
Procedure, shortened: (§2)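 HBV genotype D-infected humanized-liver chimeric mice (≥70% human hepatocyte replacement) were dosed once daily for 28 days at 200 mg/kg s.c., with oral saline and oral entecavir 0.03 mg/kg as controls. Serum HBeAg and HBsAg were followed over the study.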

Cytochrome P450 1A2 = target: T1, Cytochrome P450 1A2 (Homo sapiens, UniProt P05177); test: Inhibition of CYP1A2 (unknown origin); type: ADME
T1 sequence (P05177 whole entry): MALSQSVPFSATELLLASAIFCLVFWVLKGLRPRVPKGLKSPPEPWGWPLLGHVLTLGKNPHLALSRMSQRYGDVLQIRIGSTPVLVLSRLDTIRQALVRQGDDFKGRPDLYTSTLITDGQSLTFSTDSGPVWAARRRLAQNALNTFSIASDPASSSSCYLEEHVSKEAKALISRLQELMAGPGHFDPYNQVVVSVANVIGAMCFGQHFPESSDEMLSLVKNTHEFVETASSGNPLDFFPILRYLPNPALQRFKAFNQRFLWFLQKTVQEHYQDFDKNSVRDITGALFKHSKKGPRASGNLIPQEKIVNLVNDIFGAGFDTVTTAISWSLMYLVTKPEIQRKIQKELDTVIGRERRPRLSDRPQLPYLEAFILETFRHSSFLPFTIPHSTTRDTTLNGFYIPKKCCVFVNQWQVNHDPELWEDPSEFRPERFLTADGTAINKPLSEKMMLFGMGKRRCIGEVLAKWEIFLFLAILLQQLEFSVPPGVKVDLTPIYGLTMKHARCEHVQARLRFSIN

[5] = Drug uptake in C57BL/6 mouse liver at 50 mg/kg, sc after 24 hrs by LC-MS/MS analysis; type: ADME, organism-based; settings: read-out: Drug uptake
Procedure, shortened: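 C57BL/6 mice dosed subcutaneously once at 50 mg/kg, given to bypass first-pass metabolism; compound measured in plasma (ng/mL) and liver (ng/g) 24 h after dosing.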

[6] = Drug uptake in humanized mouse liver at 50 mg/kg, sc after 24 hrs by LC-MS/MS analysis; type: ADME, organism-based; settings: read-out: Drug uptake
Procedure, shortened: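 Uninfected humanized mice given 50 or 200 mg/kg subcutaneously once daily as a methocel suspension for 8 days; liver concentration measured 24 h after dosing.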

[7] = AUC (0 to infinity) in humanized mouse at 200 mg/kg, sc for 8 days measured on day 8 post last dose by LC-MS/MS analysis; type: ADME, organism-based; set-up: dose 200 mg/kg, route subcutaneous, time infinity; settings: in vivo
Cytochrome P450 3A4 = Cytochrome P450 3A4 (Homo sapiens, UniProt P08684); test: Inhibition of CYP3A4 (unknown origin); type: ADME
Chain of Cytochrome P450 3A4 (P08684 whole entry): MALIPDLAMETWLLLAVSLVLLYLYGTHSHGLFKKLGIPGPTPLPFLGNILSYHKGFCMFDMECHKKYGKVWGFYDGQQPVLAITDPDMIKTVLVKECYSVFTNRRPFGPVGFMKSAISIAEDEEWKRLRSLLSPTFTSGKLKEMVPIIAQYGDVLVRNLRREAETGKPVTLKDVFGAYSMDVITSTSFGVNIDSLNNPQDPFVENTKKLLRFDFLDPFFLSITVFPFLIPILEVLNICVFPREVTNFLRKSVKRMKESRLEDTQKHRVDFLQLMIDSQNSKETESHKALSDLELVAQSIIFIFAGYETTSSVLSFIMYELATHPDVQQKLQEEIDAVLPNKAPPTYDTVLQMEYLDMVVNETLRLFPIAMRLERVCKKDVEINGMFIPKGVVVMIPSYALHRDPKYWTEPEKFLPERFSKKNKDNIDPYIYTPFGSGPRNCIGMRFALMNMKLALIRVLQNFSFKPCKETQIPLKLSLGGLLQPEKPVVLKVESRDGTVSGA

[8] = Tmax in C57BL/6 mouse at 50 mg/kg, po by LC-MS/MS analysis; type: ADME, organism-based; settings: in vivo
Procedure, shortened: (§3)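 Single-dose PK in C57BL/6 mice given compound intravenously and orally, with oral doses of 10 and 50 mg/kg. Plasma clearance, volume of distribution and oral bioavailability were derived from the plasma profiles.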

Cytochrome P450 2C19 = Cytochrome P450 2C19 (Homo sapiens, UniProt P33261); test: Inhibition of CYP2C19 (unknown origin); type: ADME
Chain of Cytochrome P450 2C19 (P33261 whole entry): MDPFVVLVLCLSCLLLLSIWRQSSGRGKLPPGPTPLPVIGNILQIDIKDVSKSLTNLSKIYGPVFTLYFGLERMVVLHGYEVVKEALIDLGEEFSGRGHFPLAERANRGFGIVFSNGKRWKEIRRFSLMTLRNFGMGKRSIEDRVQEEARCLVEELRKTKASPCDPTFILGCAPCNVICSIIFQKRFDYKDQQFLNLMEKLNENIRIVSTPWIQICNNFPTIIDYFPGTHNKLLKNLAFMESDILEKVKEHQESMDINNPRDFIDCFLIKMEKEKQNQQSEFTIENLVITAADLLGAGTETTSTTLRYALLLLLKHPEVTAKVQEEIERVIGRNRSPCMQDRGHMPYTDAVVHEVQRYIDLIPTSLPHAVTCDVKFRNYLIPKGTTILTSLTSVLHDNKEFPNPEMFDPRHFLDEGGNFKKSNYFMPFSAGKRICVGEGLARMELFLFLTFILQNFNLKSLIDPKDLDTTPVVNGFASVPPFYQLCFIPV

[9] = Kinetic solubility of the compound at pH 7.4 after 4 hrs by UPLC-UV analysis; type: physicochemical; settings: buffer, read-out: Kinetic_solubility
[10] = Tmax in humanized mouse at 50 mg/kg, sc measured on day 1 post dose by LC-MS/MS analysis; type: ADME, organism-based; settings: in vivo
[11] = target: Voltage-gated inwardly rectifying potassium channel KCNH2 (Homo sapiens, UniProt Q12809); test: Inhibition of human ERG
Chain of Voltage-gated inwardly rectifying potassium channel KCNH2 (Q12809 whole entry): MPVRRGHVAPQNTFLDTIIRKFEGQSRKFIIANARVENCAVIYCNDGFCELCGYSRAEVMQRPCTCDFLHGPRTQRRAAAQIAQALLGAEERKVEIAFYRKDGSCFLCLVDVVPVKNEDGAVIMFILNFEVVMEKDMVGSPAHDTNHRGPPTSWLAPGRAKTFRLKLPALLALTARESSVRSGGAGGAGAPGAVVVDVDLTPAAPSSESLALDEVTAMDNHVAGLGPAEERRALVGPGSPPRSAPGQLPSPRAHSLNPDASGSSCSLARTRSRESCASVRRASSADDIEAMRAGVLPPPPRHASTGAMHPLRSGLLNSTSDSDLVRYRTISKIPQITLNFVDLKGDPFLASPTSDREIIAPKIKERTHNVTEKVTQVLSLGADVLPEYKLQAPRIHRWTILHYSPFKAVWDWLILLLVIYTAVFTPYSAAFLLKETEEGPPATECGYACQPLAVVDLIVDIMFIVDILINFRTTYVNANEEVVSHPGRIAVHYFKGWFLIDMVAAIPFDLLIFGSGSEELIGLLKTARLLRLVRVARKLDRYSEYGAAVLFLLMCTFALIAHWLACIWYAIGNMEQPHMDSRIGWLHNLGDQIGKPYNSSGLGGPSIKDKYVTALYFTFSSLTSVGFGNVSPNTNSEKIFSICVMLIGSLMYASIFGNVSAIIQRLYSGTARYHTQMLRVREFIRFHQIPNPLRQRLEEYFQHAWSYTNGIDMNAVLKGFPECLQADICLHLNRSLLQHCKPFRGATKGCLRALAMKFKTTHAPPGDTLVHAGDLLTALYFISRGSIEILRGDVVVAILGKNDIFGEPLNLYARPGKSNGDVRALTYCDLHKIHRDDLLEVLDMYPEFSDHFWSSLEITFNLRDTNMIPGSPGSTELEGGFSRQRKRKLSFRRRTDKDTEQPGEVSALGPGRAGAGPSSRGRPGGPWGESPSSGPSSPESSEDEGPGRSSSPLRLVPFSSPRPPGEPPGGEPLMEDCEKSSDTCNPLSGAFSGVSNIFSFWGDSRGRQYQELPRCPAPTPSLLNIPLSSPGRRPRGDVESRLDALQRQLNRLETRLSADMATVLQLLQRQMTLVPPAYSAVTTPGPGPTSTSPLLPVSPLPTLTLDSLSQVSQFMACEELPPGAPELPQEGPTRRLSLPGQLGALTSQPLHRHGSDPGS

[12] = Cmax in humanized mouse at 50 mg/kg, sc measured on day 1 post dose by LC-MS/MS analysis; type: ADME, organism-based; set-up: dose 50 mg/kg, route subcutaneous; settings: in vivo
[13] = Half life in C57BL/6 mouse at 2.5 mg/kg, iv by LC-MS/MS analysis; type: ADME, organism-based; settings: in vivo; procedure, shortened: as §1
[14] = Half life in C57BL/6 mouse at 50 mg/kg, po by LC-MS/MS analysis; type: ADME, organism-based; settings: in vivo; procedure, shortened: as §1
Cytochrome P450 2C9 = Cytochrome P450 2C9 (Homo sapiens, UniProt P11712); test: Inhibition of CYP2C9 (unknown origin); type: ADME
Chain of Cytochrome P450 2C9 (P11712 whole entry): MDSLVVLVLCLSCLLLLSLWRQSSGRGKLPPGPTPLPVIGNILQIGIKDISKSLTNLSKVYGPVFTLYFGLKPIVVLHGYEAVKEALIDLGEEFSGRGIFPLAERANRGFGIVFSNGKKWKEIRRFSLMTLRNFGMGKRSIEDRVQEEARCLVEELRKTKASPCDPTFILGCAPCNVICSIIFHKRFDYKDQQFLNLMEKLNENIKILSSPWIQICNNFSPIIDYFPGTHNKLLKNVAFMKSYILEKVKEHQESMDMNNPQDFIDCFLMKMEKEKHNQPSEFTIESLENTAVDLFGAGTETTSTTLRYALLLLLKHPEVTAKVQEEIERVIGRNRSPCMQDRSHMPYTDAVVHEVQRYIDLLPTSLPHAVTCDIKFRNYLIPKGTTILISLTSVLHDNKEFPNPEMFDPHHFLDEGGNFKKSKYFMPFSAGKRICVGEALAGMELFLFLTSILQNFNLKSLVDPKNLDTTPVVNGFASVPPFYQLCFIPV

[15] = Oral bioavailability in C57BL/6 mouse at 10 mg/kg by LC-MS/MS analysis; type: ADME, organism-based; settings: in vivo; procedure, shortened: as §3
[16] = Plasma concentration in humanized mouse at 50 mg/kg, sc after 24 hrs by LC-MS/MS analysis; type: ADME, organism-based
[17] = Clearance in C57BL/6 mouse at 2.5 mg/kg, iv by LC-MS/MS analysis; type: ADME, organism-based; settings: in vivo; procedure, shortened: as §1
[18] = Drug metabolism in human primary hepatocytes assessed as cleavage of N-phenylamide; type: ADME, cell-based, Hepatocyte
Procedure, shortened: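 Compound incubated with primary hepatocytes and checked for cleavage of the N-phenylamide bond.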

[19] = Drug metabolism in mouse liver microsomes at 1 uM after 15 mins by LC-MS/MS analysis; type: ADME, microsome; settings: read-out: Drug metabolism
Procedure, shortened: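 Compound incubated 15 min with human or mouse liver microsomes; stability expressed as percent turnover (metabolised) at 15 min.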

[20] = Plasma concentration in humanized mouse at 200 mg/kg, sc after 24 hrs by LC-MS/MS analysis; type: ADME, organism-based
[21] = Bioavailability in C57BL/6 mouse at 50 mg/kg, sc by LC-MS/MS analysis; type: ADME, organism-based; settings: in vivo
[22] = target: T2, 5-hydroxytryptamine receptor 2B (Homo sapiens, UniProt P41595); test: Antagonist activity at 5-HT2B (unknown origin); type: functional
T2 sequence (P41595 whole entry): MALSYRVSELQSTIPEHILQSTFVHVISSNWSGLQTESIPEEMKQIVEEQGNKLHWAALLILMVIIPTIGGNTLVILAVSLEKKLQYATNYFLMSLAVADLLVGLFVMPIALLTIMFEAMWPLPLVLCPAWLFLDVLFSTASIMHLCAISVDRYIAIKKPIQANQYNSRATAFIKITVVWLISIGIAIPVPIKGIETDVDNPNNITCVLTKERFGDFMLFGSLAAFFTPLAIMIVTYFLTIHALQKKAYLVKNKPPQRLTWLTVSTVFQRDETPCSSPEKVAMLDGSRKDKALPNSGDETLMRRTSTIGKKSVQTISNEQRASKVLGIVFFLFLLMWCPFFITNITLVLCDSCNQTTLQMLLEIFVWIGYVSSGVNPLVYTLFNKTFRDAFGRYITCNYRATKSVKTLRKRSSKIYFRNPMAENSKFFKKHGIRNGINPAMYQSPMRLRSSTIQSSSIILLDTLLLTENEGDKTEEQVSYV
Procedure, shortened: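 Receptor/ion channel/transporter panel of 80 targets screened at 10 µM, giving percent effect at 5-HT2B; follow-up 5-HT2B functional testing in agonist and antagonist modes, with antagonist IC50 determined.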

[23] = target: T2, 5-hydroxytryptamine receptor 2B; test: Agonist activity at 5-HT2B (unknown origin); type: functional
[24] = Inhibition of sodium channel (unknown origin); set-up: species or system Homo sapiens
HBV genotype D [25] = test: Antiviral activity against HBV genotype D infected in chimeric mouse with humanized liver assessed as reduction in HBeAg level at 200 mg/kg, sc qd for 28 days; type: functional, organism-based; settings: hepatitis B virus genotype D; procedure, shortened: as §2
[26] = Tmax in C57BL/6 mouse at 50 mg/kg, sc by LC-MS/MS analysis; type: ADME, organism-based; settings: in vivo
Procedure, shortened: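 C57BL/6 mice dosed subcutaneously at 50 mg/kg to bypass first-pass metabolism; plasma and liver levels sampled 24 h after dosing.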

Cc1cc(NC(=O)c2cccc(S(=O)(=O)N[C@H]3CCOC3)c2)ccc1F
Papp A→B (MDR1 (P-gp)): 7.3 ×10⁻⁶ cm/s
AUC(0-t) [1]: 16400 ng·h/mL
Vd [2]: 1.3 L/kg
AUC(0-inf) [3]: 20700 ng·h/mL
Activity (HBV genotype D [4]): inactive
IC50 (Cytochrome P450 1A2): > 10 µM
concentration at 24 h [5]: 1300 ng/g
concentration at 24 h [6]: 570 ng/g
AUC(0-inf) [7]: 119000 ng·h/mL
IC50 (Cytochrome P450 3A4): > 10 µM
Tmax [8]: 0.7 h
IC50 (Cytochrome P450 2C19): > 10 µM
solubility kinetic at 4 h [9]: 82 µM (≈ 31 µg/mL)
Tmax [10]: 1 h
IC50 [11]: > 10 µM
Cmax [12]: 2190 ng/mL
half-life [13]: 0.42 h
half-life [14]: 2.4 h
IC50 (Cytochrome P450 2C9): > 10 µM
bioavailability [15]: 40%
concentration at 24 h [16]: 167 ng/mL
clearance [17]: 34 mL/min/kg
Drug metabolism [18]: Metabolite_Notdetected
metabolised at 0.25 h, 1 µM [19]: 51%
concentration at 24 h [20]: 1820 ng/mL
bioavailability [21]: 68%
IC50 [22]: 4 to 5.6 µM
Activity [23]: inactive
IC50 [24]: > 10 µM
Activity (HBV genotype D [25]): inactive
Tmax [26]: 1 h
